Measurements reported in ChEMBL document CHEMBL5030505, “Assessment of NR4A Ligands That Directly Bind and Modulate the Orphan Nuclear Receptor Nurr1” (J Med Chem, 2020).

Tests used:
Assay type in all cases: cell-based
[1] = target: Nuclear receptor subfamily 4immunitygroup A member 1 (Homo sapiens) (UniProt P22736); experiment: Modulation of full length human Nur77 expressed in SK-N-BE(2) cells co-transfected with RXRalpha and luciferase reporter plasmid harboring NBRE response element assessed as increase in luciferase activity incubated for 18 by luciferase reporter gene assay; details: SKNBE2, filed as modulator, time 18.0 hrs
Nuclear receptor subfamily 4immunitygroup A member 1 (Homo sapiens), sequence (P22736 whole entry): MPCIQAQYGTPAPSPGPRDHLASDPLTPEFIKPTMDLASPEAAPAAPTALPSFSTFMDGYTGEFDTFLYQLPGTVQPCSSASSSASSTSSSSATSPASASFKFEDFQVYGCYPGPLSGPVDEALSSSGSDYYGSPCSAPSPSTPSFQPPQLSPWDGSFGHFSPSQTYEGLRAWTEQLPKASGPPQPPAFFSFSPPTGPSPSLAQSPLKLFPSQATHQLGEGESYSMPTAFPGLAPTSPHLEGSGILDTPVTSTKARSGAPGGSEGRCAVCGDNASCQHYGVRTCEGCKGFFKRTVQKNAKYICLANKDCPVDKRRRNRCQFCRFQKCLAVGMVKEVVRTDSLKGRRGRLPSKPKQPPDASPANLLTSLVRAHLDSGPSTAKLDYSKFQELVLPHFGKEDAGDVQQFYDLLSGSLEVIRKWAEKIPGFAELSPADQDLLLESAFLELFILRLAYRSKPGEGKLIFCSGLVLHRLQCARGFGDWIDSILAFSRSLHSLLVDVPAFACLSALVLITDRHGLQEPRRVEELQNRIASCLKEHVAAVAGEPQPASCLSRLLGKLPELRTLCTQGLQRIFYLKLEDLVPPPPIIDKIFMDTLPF
In short: (§1)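 Cells seeded at 1.5 million per 10-cm dish. Next day they were transfected (Lipofectamine 2000) with full-length Nur77 or NOR-1 expression plasmid, either alone (2 μg) or 1 μg plus full-length RXRα (1 μg), and 3xNBRE- or 3xNurRE-luciferase reporter (6 μg), 18 h. Cells replated at 10,000/well, 4 h, then ligand dose response added in quadruplicate for 18 h. Luciferase luminescence read.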

[2] = target: Nuclear receptor subfamily 4 group A member 3 (Homo sapiens) (UniProt Q92570); experiment: Modulation of full length human NOR1 expressed in PC12 cells co-transfected with RXRalpha and luciferase reporter plasmid harboring NurRE response element assessed as increase in luciferase activity incubated for 18 by luciferase reporter gene assay; details: PC-12, filed as modulator, time 18.0 hrs
Nuclear receptor subfamily 4 group A member 3 (Homo sapiens), sequence (Q92570 whole entry): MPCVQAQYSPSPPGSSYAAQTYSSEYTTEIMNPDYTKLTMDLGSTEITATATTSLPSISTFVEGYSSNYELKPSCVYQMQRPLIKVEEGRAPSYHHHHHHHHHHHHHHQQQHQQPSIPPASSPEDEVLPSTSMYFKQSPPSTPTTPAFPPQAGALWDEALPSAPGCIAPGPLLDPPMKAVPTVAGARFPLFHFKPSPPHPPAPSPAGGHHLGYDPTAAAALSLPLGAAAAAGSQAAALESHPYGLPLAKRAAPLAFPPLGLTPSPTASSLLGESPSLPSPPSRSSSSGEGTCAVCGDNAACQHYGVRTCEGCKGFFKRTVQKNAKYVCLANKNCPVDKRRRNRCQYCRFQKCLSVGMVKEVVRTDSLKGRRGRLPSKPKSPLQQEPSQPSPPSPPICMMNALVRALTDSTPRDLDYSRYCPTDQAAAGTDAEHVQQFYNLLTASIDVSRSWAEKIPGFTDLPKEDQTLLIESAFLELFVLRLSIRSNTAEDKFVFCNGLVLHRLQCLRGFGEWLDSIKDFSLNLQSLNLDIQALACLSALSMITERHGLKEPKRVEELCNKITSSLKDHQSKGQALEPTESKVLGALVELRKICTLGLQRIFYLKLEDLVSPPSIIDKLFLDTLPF
In short: (§2)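 Full-length NOR-1 plasmid was transfected via Lipofectamine 2000, either alone (2 μg) or at 1 μg with full-length RXRα (1 μg). It was paired with a 3xNBRE or 3xNurRE luciferase reporter (6 μg), 8 μg total DNA, for 18 h. Cells were replated at 10,000/well for 4 h, then given a full ligand dose response or vehicle in quadruplicate for 18 h. Luciferase was read; no EC50/IC50 was fitted.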

[3] = target: Nuclear receptor subfamily 4 group A member 3 (Homo sapiens) (UniProt Q92570); experiment: Modulation of full length human NOR1 expressed in HEK293 cells co-transfected with luciferase reporter plasmid harboring NBRE response element assessed as increase in luciferase activity incubated for 18 hrs by luciferase reporter gene assay; details: filed as modulator; in short: as §2
[4] = target: Nuclear receptor subfamily 4immunitygroup A member 1 (Homo sapiens) (UniProt P22736); experiment: Modulation of full length human Nur77 expressed in HEK293 cells co-transfected with luciferase reporter plasmid harboring NBRE response element assessed as increase in luciferase activity incubated for 18 hrs by luciferase reporter gene assay; details: filed as modulator; in short: as §1
[5] = target: Nuclear receptor subfamily 4 group A member 3 (Homo sapiens) (UniProt Q92570); experiment: Modulation of full length human NOR1 expressed in SK-N-BE(2) cells co-transfected with luciferase reporter plasmid harboring NurRE response element assessed as increase in luciferase activity incubated for 18 by luciferase reporter gene assay; details: SKNBE2, filed as modulator, time 18.0 hrs; in short: as §1
[6] = target: Nuclear receptor subfamily 4immunitygroup A member 1 (Homo sapiens) (UniProt P22736); experiment: Modulation of full length human Nur77 expressed in PC12 cells co-transfected with RXRalpha and luciferase reporter plasmid harboring NurRE response element assessed as increase in luciferase activity incubated for 18 by luciferase reporter gene assay; details: PC-12, filed as modulator, time 18.0 hrs; in short: as §1
[7] = target: Nuclear receptor subfamily 4immunitygroup A member 1 (Homo sapiens) (UniProt P22736); experiment: Modulation of full length human Nur77 expressed in SK-N-BE(2) cells co-transfected with luciferase reporter plasmid harboring NBRE response element assessed as increase in luciferase activity incubated for 18 by luciferase reporter gene assay; details: SKNBE2, filed as modulator, time 18.0 hrs; in short: as §1
[8] = target: Nuclear receptor subfamily 4 group A member 3 (Homo sapiens) (UniProt Q92570); experiment: Modulation of full length human NOR1 expressed in SK-N-BE(2) cells co-transfected with RXRalpha and luciferase reporter plasmid harboring NurRE response element assessed as increase in luciferase activity incubated for 18 by luciferase reporter gene assay; details: SKNBE2, filed as modulator, time 18.0 hrs; in short: as §1
[9] = target: Nuclear receptor subfamily 4 group A member 2 (Homo sapiens) (UniProt P43354); experiment: Modulation of full length human Nurr1 expressed in HEK293T cells co-transfected with luciferase reporter plasmid harboring NBRE response element assessed as increase in luciferase activity incubated for 18 hrs by luciferase reporter-gene assay; details: filed as modulator
Nuclear receptor subfamily 4 group A member 2 (Homo sapiens), sequence (P43354 whole entry): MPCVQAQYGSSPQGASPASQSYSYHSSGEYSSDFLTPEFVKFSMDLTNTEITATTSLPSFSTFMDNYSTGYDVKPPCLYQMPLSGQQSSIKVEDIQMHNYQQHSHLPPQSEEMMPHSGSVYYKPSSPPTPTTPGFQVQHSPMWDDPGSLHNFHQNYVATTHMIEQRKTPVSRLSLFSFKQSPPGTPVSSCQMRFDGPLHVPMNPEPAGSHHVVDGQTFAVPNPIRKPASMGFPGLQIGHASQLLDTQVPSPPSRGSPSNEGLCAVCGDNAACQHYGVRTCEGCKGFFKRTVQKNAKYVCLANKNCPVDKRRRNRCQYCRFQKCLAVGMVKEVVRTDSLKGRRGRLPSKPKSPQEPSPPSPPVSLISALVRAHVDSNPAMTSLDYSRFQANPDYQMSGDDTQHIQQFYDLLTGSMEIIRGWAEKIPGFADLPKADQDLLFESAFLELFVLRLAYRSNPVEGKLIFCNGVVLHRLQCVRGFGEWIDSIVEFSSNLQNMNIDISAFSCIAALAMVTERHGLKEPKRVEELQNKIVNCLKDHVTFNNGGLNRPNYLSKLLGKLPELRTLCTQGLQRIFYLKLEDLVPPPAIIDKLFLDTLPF
In short: (§3)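 Full-length Nurr1 plasmid, alone (2 μg) or 1 μg plus full-length RXRα (1 μg), cotransfected with 3xNBRE- or 3xNurRE-luciferase reporter (6 μg) using Lipofectamine 2000, 18 h. Cells replated at 10,000/well for 4 h. Four ligand concentrations, or vehicle (water, ethanol or DMSO), added in quadruplicate for 18 h. Luciferase read. Fold change vs vehicle, mean ± s.e.m., one-way ANOVA vs vehicle.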

[10] = target: Nuclear receptor subfamily 4 group A member 2 (Homo sapiens) (UniProt P43354); experiment: Modulation of full length human Nurr1 expressed in PC12 cells co-transfected with luciferase reporter plasmid harboring NurRE response element assessed as increase in luciferase activity incubated for 18 hrs by luciferase reporter-gene assay; details: PC-12, filed as modulator
In short: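 Here PC12 cells (FK-12 medium, 15% horse serum, 2.5% FBS, 37°C, 5% CO2) received full-length Nurr1 (2 μg) without RXRα, plus 3xNBRE- or 3xNurRE-luciferase reporter (6 μg), for 18 h. Cells were replated at 10,000/well for 4 h, then treated with ligand or vehicle in quadruplicate for 18 h. Luciferase luminescence was normalized to vehicle-treated cells. Results are mean ± s.e.m. (n=4) from 2 independent experiments, with one-way ANOVA against vehicle.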

[11] = target: Nuclear receptor subfamily 4 group A member 2 (Homo sapiens) (UniProt P43354); experiment: Modulation of full length human Nurr1 expressed in HEK293T cells co-transfected with luciferase reporter plasmid harboring NurRE response element assessed as increase in luciferase activity incubated for 18 hrs by luciferase reporter-gene assay; details: filed as modulator; in short: as §3
[12] = target: Nuclear receptor subfamily 4 group A member 2 (Homo sapiens) (UniProt P43354); experiment: Modulation of full length human Nurr1 expressed in PC12 cells co-transfected with RXRalpha and luciferase reporter plasmid harboring NBRE response element assessed as increase in luciferase activity incubated for 18 hrs by luciferase reporter-gene assay; details: PC-12, filed as modulator
In short: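 PC12 cells were grown at 37°C and 5% CO2 in […] medium with 15% horse serum and 2.5% FBS. They were transfected with full-length Nurr1 (1 μg) plus full-length RXRα (1 μg) and 3xNBRE- or 3xNurRE-luciferase reporter (6 μg) for 18 h, then replated at 10,000 cells/well for 4 h. Ligand or vehicle (water, ethanol or DMSO) was added in quadruplicate for 18 h. Luminescence was read as fold change over vehicle. Results are mean ± s.e.m., n=4, from 2 independent experiments, analysed by one-way ANOVA against vehicle.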

[13] = target: Nuclear receptor subfamily 4immunitygroup A member 1 (Homo sapiens) (UniProt P22736); experiment: Modulation of full length human Nur77 expressed in PC12 cells co-transfected with luciferase reporter plasmid harboring NBRE response element assessed as increase in luciferase activity incubated for 18 by luciferase reporter gene assay; details: PC-12, filed as modulator, time 18.0 hrs; in short: as §1
[14] = target: Nuclear receptor subfamily 4immunitygroup A member 1 (Homo sapiens) (UniProt P22736); experiment: Modulation of full length human Nur77 expressed in HEK293 cells co-transfected with luciferase reporter plasmid harboring NurRE response element assessed as increase in luciferase activity incubated for 18 hrs by luciferase reporter gene assay; details: filed as modulator; in short: as §1
[15] = target: Nuclear receptor subfamily 4 group A member 2 (Homo sapiens) (UniProt P43354); experiment: Modulation of full length human Nurr1 expressed in SKNBE(2) cells co-transfected with luciferase reporter plasmid harboring NBRE response element assessed as increase in luciferase activity incubated for 18 hrs by luciferase reporter-gene assay; details: SKNBE2, filed as modulator
In short: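 Transfection of SK-N-BE(2)-C cells (1:1 EMEM/F12, 10% FBS, 37°C, 5% CO2) used full-length Nurr1 alone (2 μg, no RXRα) with 3xNBRE- or 3xNurRE-luciferase reporter (6 μg) for 18 h. Cells were replated at 10,000/well for 4 h, then exposed to ligand or vehicle in quadruplicate for 18 h. Luminescence was expressed as fold over vehicle, as mean ± s.e.m. (n=4) from 2 independent experiments, one-way ANOVA against vehicle.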

[16] = target: Nuclear receptor subfamily 4 group A member 3 (Homo sapiens) (UniProt Q92570); experiment: Modulation of full length human NOR1 expressed in HEK293T cells co-transfected with RXRalpha luciferase reporter plasmid harboring NurRE response element assessed as increase in luciferase activity incubated for 18 hrs by luciferase reporter gene assay; details: filed as modulator; in short: as §2
[17] = target: Nuclear receptor subfamily 4immunitygroup A member 1 (Homo sapiens) (UniProt P22736); experiment: Modulation of full length human Nur77 expressed in HEK293 cells co-transfected with RXRalpha and luciferase reporter plasmid harboring NBRE response element assessed as increase in luciferase activity incubated for 18 hrs by luciferase reporter gene assay; details: filed as modulator; in short: as §1

Measured: Activity

CCCCCCCC(=O)c1c(O)cc(O)cc1CC(=O)OCC [CYTOSPORONE B]
active: [1] Dose-Dependent Effect | [2] Dose-Dependent Effect | [3] Dose-Dependent Effect | [4] Dose-Dependent Effect | [5] Dose-Dependent Effect | [6] Dose-Dependent Effect | [7] Dose-Dependent Effect | [8] Dose-Dependent Effect | [9] Dose-Dependent Effect | [10] Dose-Dependent Effect | [11] Dose-Dependent Effect | [12] Dose-Dependent Effect | [13] Dose-Dependent Effect | [14] Dose-Dependent Effect | [15] Dose-Dependent Effect | [16] Dose-Dependent Effect | [17] Dose-Dependent Effect

CCN(CC)Cc1cc(Nc2ccnc3cc(Cl)ccc23)ccc1O [AMODIAQUINE]
active: [1] Dose-Dependent Effect | [2] Dose-Dependent Effect | [3] Dose-Dependent Effect | [4] Dose-Dependent Effect | [5] Dose-Dependent Effect | [6] Dose-Dependent Effect | [7] Dose-Dependent Effect | [8] Dose-Dependent Effect | [9] Dose-Dependent Effect | [10] Dose-Dependent Effect | [11] Dose-Dependent Effect | [12] Dose-Dependent Effect | [13] Dose-Dependent Effect | [14] Dose-Dependent Effect | [15] Dose-Dependent Effect | [16] Dose-Dependent Effect | [17] Dose-Dependent Effect

CCN(CC)CCCC(C)Nc1ccnc2cc(Cl)ccc12 (stereo unspecified) [CHLOROQUINE]
active: [1] Dose-Dependent Effect | [2] Dose-Dependent Effect | [3] Dose-Dependent Effect | [4] Dose-Dependent Effect | [5] Dose-Dependent Effect | [6] Dose-Dependent Effect | [7] Dose-Dependent Effect | [8] Dose-Dependent Effect | [9] Dose-Dependent Effect | [10] Dose-Dependent Effect | [11] Dose-Dependent Effect | [12] Dose-Dependent Effect | [13] Dose-Dependent Effect | [14] Dose-Dependent Effect | [15] Dose-Dependent Effect | [16] Dose-Dependent Effect | [17] Dose-Dependent Effect
